Assay outcomes: PubChem, Broad Institute
rRNA inh HTS: selective bacterial rRNA inhibition in E. coli. GFP signal change (wild-type ribosome), % (concentration not given with the values). actives 1.6% (n = 350,000). E. coli WT GFP vs humanized-ribosome RFP mutants, fluorescence, 24 h; hits give low values; DMSO median 0, no signal -100. AID 720706;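 active = significant combined selectivity score with lowered wild-type GFP, culture density cut under 30%, mutant RFP and density less affected; inactive = any of these conditions unmet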
CaV13 ICDI inh: Primary screen for inhibitors of IQ motif and Ca2+-dependent inactivation inhibitor domain binding in CACNA1D, Förster resonance energy transfer in living cells, …; inhibition, % at 12.3 µM; actives 0.098% (n = 340,000); AID 743397; HEK cells, CFP/YFP FRET ICDI-IQ, plate reader, 10 min; percent FRET-ratio fall versus neutral wells;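 active = mean replicate inhibition of at least 30% and at least 1% of replicates passing that level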;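 note: 0% = median of the neutral control wells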
Cneo AK release: Cryptococcus neoformans lysis via adenylate kinase release. lysis activity, % at 15 µM. actives 0.2% (n = 360,000). C. neoformans lysis, adenylate kinase release luminescence, 4 h; normalised: neutral wells 0, clomiphene wells 100;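 active = mean lysis activity across replicates of at least 80%, whatever share of replicates individually reach that level; inactive = mean lysis activity below 80%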
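Assay system: Cryptococcus neoformans yeast cells / Dosing: single-point compound dose / Timing: 4 h at 37 °C static, read 1 h later / Measured by: luminescence of released adenylate kinase using an AK detection reagent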
F508del corr: correctors of CFTR F508del function in bronchial epithelial cells; CFBE cells, YFP halide quenching; stimulated with forskolin plus potentiator P3; % fluorescence drop versus neutral controls; activity (quench increase), % at 7.58 µM; actives 0.36% (n = 350,000); AID 720511;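 active = mean added fluorescence quench of at least 8% versus neutral control, with both replicates also reaching 8%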;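 note: cells transiently co-express mutant CFTR-F508del with the halide-sensitive YFP; corrector assay measuring rescue of mutant channel to the surface after 24 h compound exposure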
* hit, by the source's call; nt = no result shown; + = active, no number. Sampled rows, rich in hits. Any-hit rate of the full collection: about 1.7%.

SMILES	rRNA inh HTS	CaV13 ICDI inh	Cneo AK release	F508del corr
O=C(Nc1ccc(Cl)cn1)c1ccccc1[N+](=O)[O-]	-5	-4	2	6
O=C(COC(=O)c1ccccc1C(=O)c1ccc(Cl)cc1)NCCc1ccccc1	-29*	-18	4	nt
CCOc1cc(Br)c(C(=O)O)cc1OCC	nt	-4	0	nt
CC(C)CC(=O)NC(=S)NCCc1ccccc1	nt	-5	11	nt
O=C(/C=C/c1ccccc1)N(Cc1cccs1)C1CCS(=O)(=O)C1 (stereo not drawn)	-13	-4	-6	-3
Cc1cccc(NS(=O)(=O)c2ccc3[nH]c(=O)cc(C(=O)O)c3c2)c1	-15*	1	nt	-6
C[C@@H]1CN([C@H](C)CO)C(=O)c2cc(N(C)C)ccc2O[C@@H]1CN(C)C(=O)Nc1ccc(C(F)(F)F)cc1	-26	nt	107*	6
COc1ccc(S(=O)(=O)N(C(=O)C(C)C)c2ccc3oc(=O)sc3c2)cc1	8	-7	-6	11*
COc1ccccc1/C=C\C(=O)NCC(=O)N/N=C/c1ccc(O)cc1O	-29*	-5	1	1
NC(=S)NN=C1CCC(C2CCCCC2)CC1 (stereo not drawn)	-45*	-4	13	5
CCCOc1ccc(/C(O)=C2/C(=O)C(=O)N(CCCn3ccnc3)C2c2ccc(C)o2)cc1 (stereo not drawn)	-18*	-20	nt	-2
CCOC(=O)c1sc(N2C(=O)C(O)=C(C(=O)c3ccco3)C2c2ccc(C)o2)nc1C (stereo not drawn)	-18	-4	0	1
N#CC1c2ccccc2-c2ccccc2N1C(=O)c1ccccc1 (stereo not drawn)	-14	-6	-1	11*
OC(CN1CCCCC1)Cn1c2ccccc2c2ccccc21 (stereo not drawn)	16	-18	-1	1
O=C(CN1CCOc2ccccc21)NCc1ccc(F)cc1	0	-2	-6	1
CC(C)NC(=O)Nc1cccc2c1O[C@H](CN(C)S(C)(=O)=O)[C@@H](C)CN(C)C2=O	-2	nt	nt	nt
S=C(c1ccc(-c2cccc(Cl)c2)o1)N1CCCCC1	-29*	-2	nt	1
COC(=O)COc1ccc(S(=O)(=O)N2CCc3ccccc3C2)cc1C	-26*	nt	0	nt
C[n+]1c2cc(N)ccc2cc2ccc(N)cc21	38	11	-4	62*
CN1C(=O)c2cc(NC(=O)Cc3cccs3)ccc2OC[C@H]2O[C@@H](CC(=O)NCC3CC3)CC[C@@H]21	4	nt	-2	-1
C[C@@H]1CN([C@H](C)CO)C(=O)c2cc(NS(C)(=O)=O)ccc2O[C@@H](C)CCCCO[C@@H]1CN(C)C(=O)NC1CCCCC1	5	nt	nt	1
CCOc1ccc(C(=O)N[C@H](C(=O)Nc2cccc(S(=O)(=O)N3CCCCC3)c2)C(C)C)cc1	6	-3	1	15*
O=C(NNC(=O)c1cc2cc(OC(F)(F)F)ccc2[nH]1)c1cccc(C(F)(F)F)c1	-21*	-4	nt	0
COc1cc(/C=C/C(=O)OCC(=O)N2CCC(C)CC2)ccc1O	-2	-6	2	-2
COc1ccc(-c2cc(C(=O)OCC(=O)N(C)C)c3ccccc3n2)cc1	nt	-5	-2	nt
SMILES	rRNA inh HTS	CaV13 ICDI inh	Cneo AK release	F508del corr
COc1cc(/C=C/C(=O)OCC(=O)NC(C)c2ccccc2)cc(OC)c1OC (stereo not drawn)	-13*	-5	-1	1
C/C(=N\NC(=O)c1cc(-c2ccc(C)s2)[nH]n1)c1ccco1	-35*	-6	nt	1
CCCCCCN1C[C@@H](n2cc(C3CC3)nn2)[C@H](O)C[C@@H]1c1ccccc1	1	-7	0	3
Cc1sc2ncnc(Sc3ccccc3C(=O)O)c2c1C	-24*	-2	nt	nt
Cc1ccc2nc(N/N=C/c3ccco3)cc(C)c2c1	-20*	-16	1	3
CCOC(=O)c1c(C)[nH]c(C(=O)C(C)OC(=O)c2cnc(C)cn2)c1C (stereo not drawn)	-26*	-2	0	2
C[C@H]1CN([C@@H](C)CO)C(=O)c2cc(C#CC3CC3)cnc2O[C@@H]1CN(C)Cc1cccc(C(=O)O)c1	3	nt	-13	0
CC(C)C[C@@H](COCc1ccc(C(F)(F)F)cc1)N1CCN(C(=O)c2ccc(C(F)(F)F)cc2)CCC1=O	-6	-7	nt	9.6*
CC(C)(C)c1ccc(-c2cn(-c3ccc(Br)cc3)c3[n+]2CCCS3)cc1	-50*	-5	nt	3
CN(C)C(=O)C[C@H]1CC[C@@H]2[C@H](COc3ccc(NC(=O)C4CCC4)cc3C(=O)N2C)O1	5	nt	nt	-1
O=C(C(=NNc1ccccc1)c1ccccc1)c1ccccc1	-9	-10	-1	1
CCNC(=O)CC1C(=O)N(c2ccc(F)cc2)C(=S)N1CCc1ccncc1 (stereo not drawn)	13	-6	nt	-1
C[C@@H]1CCCCO[C@H](CN(C)C(=O)C2CCCCC2)[C@H](C)CN([C@H](C)CO)C(=O)c2cc(NC(=O)Nc3cccc4ccccc34)ccc2O1	-2	nt	-4	1
CCN(C(=O)CSc1cc(-c2ccccc2)c2ccc(OC)cc2n1)C1CCS(=O)(=O)C1 (stereo not drawn)	nt	-3	nt	nt
COc1ccc(C(=O)Cn2c(=N)n(C)c3ccccc32)cc1	7	-5	-2	2
COc1ccc(-c2ccc3c(c2)O[C@@H](CN(C)C)[C@@H](C)CN([C@H](C)CO)S3(=O)=O)cc1	6	nt	2	-2
CCN(CC)CCN1C2=C(C(=O)CC(C)(C)C2)C(c2cccc(F)c2)C2=C1CC(C)(C)CC2=O	16	123*	nt	2
O=C1/C(=C/c2ccccc2)SC(=S)N1CCCC(=O)N1CCCCC1CCO (stereo not drawn)	1	-3	nt	-2
C[C@H]1CN([C@@H](C)CO)C(=O)c2ccccc2-c2ccccc2CO[C@@H]1CN(C)S(=O)(=O)c1cccc(F)c1	-6	nt	nt	nt
CCCN1[C@@H]2c3ccc(-c4ccccc4)c(=O)n3C[C@@H]2[C@@H](CO)[C@@H]1C(=O)NCC1CC1	-2	nt	47	-5
CCc1ccc(OCC(=O)O/N=C(\N)c2ccccn2)cc1	-22*	0	-9	1
CCCCN1C(=O)/C(=C/C=C2\Oc3ccccc3N2CC)SC1=S	-5	-3	-3	17*
O=C(COc1ccc(Cl)cc1)Nc1ncc([N+](=O)[O-])s1	-24*	1	nt	-1
COc1ccc2nc(SCC(=O)NCc3ccc(F)cc3)[nH]c2c1	-15	-7	8	1
C[C@@H]1CN([C@H](C)CO)C(=O)c2cc(NC(=O)Cc3ccccc3)ccc2O[C@@H]1CN(C)S(=O)(=O)c1ccccc1	-6	nt	-6	0
COc1ccccc1-c1ccc(C2[C@H]3CNC[C@@H]2N3S(=O)(=O)c2ccccc2OC)cc1 (stereo partly drawn)	0	nt	nt	0
O=C(N[C@@H]1CC[C@H](CCn2cc(-c3ccccc3)nn2)O[C@@H]1CO)c1cnccn1	-2	nt	1	1
CC(C)NC(=O)N1CC2(C1)[C@H](c1ccccc1)[C@H](CO)N2C(=O)C1CCC1	1	nt	nt	2
